Each block holds one compound with its values, some of them ahead of it.
Tests used:
HepG2 cells = test: MTT cell viability assay; format: cell-based, human; conditions: 0−100 μM, data not shown
Method in brief: (§1)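 Viability was read as MTT tetrazolium reduction in confluent HepG2 (RPMI 1640) or LS180 (Eagle's MEM with Earle's balanced salts) cells at 37 °C, 5% CO2. Test compound was given at 0–100 µmol/L from DMSO stock; final DMSO ≤0.1%.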

LS180 cells = test: MTT cell viability assay; format: cell-based, human; conditions: 0−100 μM, data not shown
Method in brief: as §1

[1] = system: CYP1A1, CYP1A2, CYP1B1 (EROD activity); test: EROD activity in intact HepG2 cells; format: cell-based, human; conditions: 24 hours; for inhibition of TCDD (PAH)-induced EROD activity: 50 μM compound + 250 pmol TCDD; for induction of EROD activity: 50 μM compound alone
CYP1A1 = molecular target: T1, CYP1A1 (Homo sapiens, UniProt P04798); test: Recombinant CYP1A1 Supersomes EROD activity; format: biochemical; conditions: for change of Vmax with increasing compound concentration / nature of CYP1A1 inhibition (Michaelis-Menten kinetic analysis): recombinant CYP1A1 Supersomes
T1 sequence (P04798 1-512): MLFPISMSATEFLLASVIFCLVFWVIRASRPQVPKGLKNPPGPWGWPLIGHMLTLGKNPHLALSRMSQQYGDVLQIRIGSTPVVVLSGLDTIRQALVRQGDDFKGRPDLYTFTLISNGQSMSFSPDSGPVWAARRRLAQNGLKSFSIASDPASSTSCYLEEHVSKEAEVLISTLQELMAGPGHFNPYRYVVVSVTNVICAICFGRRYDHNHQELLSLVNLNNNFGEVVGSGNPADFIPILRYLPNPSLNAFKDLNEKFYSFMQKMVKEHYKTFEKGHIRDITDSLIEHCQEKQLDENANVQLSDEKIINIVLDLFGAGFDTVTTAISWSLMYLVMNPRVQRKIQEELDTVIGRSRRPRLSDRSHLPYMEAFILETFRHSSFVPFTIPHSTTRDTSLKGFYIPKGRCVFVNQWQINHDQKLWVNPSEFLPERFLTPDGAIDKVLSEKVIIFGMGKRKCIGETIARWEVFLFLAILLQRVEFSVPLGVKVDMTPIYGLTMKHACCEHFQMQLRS

phase II genes = test: Phase II gene expression; format: cell-based, human; conditions: RT-PCR
[2] = rats; cited from earlier work
CYP1A1 mRNA [3] = test: CYP1A1 mRNA expression by RT-PCR in HepG2 cells; conditions: co-treatment with 250 pmol TCDD or 1 μM DMBA, 24 hours
CYP1A2 mRNA [4] = test: CYP1A2 mRNA expression by RT-PCR in HepG2 cells; conditions: co-treatment with 250 pmol TCDD or 1 μM DMBA, 24 hours
CYP1B1 mRNA [5] = test: CYP1B1 mRNA expression by RT-PCR in HepG2 cells; conditions: 24 hours; for effect on TCDD- and DMBA-induced CYP1B1 mRNA expression: co-treatment with 250 pmol TCDD or 1 μM DMBA
CYP1A1 mRNA [6] = test: CYP1A1 mRNA expression by RT-PCR in LS180 cells; conditions: co-treatment with 250 pmol TCDD or 1 μM DMBA, 24 hours
CYP1A2 mRNA [7] = test: CYP1A2 mRNA expression by RT-PCR in LS180 cells; conditions: co-treatment with 250 pmol TCDD or 1 μM DMBA, 24 hours
CYP1B1 mRNA [8] = test: CYP1B1 mRNA expression by RT-PCR in LS180 cells; conditions: 24 hours; for effect on TCDD- and DMBA-induced CYP1B1 mRNA expression: co-treatment with 250 pmol TCDD or 1 μM DMBA
[9] = system: CYP1A1 heterogeneous nuclear RNA (hnCYP1A1); test: CYP1A1 gene transcription rate; conditions: HepG2; co-treatment with 250 pmol TCDD or 1 μM DMBA
[10] = molecular target: T2, aryl hydrocarbon receptor (AhR) (Homo sapiens, UniProt P35869); test: Chromatin immunoprecipitation; conditions: HepG2; 50 μM compound + 10 nmol TCDD; 90 minutes; TCDD alone 6.2-fold
T2 sequence (P35869 11-848): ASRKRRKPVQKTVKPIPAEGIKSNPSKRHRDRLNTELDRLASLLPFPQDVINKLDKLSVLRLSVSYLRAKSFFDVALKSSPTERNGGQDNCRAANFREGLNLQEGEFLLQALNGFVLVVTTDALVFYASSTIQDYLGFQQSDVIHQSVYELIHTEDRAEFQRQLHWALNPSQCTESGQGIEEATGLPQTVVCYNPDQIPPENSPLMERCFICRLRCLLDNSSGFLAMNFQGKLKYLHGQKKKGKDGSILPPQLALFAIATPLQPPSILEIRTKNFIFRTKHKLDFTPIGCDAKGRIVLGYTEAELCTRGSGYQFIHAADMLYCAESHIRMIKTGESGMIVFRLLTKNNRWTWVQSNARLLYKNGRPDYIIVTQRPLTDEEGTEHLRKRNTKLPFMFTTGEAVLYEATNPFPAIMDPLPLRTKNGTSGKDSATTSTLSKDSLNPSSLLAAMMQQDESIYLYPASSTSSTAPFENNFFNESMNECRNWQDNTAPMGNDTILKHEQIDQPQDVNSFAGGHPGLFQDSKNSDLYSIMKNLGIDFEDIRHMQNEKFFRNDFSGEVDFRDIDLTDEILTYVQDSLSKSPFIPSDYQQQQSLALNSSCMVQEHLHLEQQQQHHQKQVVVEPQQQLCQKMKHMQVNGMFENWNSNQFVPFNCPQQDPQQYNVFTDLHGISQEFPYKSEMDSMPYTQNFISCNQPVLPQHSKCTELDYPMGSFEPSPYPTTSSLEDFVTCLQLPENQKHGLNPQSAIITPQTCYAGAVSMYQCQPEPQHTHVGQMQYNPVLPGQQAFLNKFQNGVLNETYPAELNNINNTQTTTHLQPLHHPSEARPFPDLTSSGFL

CYP1B1 = molecular target: T3, CYP1B1 (Homo sapiens, UniProt Q16678); test: Recombinant CYP1B1 Supersomes EROD activity; format: biochemical
T3 sequence (Q16678 1-543): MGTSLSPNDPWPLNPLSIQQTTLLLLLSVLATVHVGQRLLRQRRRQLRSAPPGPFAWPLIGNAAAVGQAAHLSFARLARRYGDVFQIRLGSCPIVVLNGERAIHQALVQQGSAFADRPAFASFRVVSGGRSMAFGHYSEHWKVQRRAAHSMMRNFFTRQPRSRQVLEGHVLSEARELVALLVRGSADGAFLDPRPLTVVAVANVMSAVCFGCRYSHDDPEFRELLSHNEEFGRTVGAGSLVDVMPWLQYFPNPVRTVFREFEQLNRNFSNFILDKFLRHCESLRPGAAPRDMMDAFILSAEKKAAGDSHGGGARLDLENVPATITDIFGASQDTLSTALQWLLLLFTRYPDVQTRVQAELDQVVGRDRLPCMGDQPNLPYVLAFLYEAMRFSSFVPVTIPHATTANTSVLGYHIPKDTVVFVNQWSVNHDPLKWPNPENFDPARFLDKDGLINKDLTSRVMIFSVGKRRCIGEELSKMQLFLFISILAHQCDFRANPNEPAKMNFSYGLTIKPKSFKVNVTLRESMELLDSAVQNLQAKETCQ

CYP1A2 = molecular target: T4, CYP1A2 (Homo sapiens, UniProt P05177); test: Recombinant CYP1A2 Supersomes EROD activity; format: biochemical
T4 sequence (P05177 1-516): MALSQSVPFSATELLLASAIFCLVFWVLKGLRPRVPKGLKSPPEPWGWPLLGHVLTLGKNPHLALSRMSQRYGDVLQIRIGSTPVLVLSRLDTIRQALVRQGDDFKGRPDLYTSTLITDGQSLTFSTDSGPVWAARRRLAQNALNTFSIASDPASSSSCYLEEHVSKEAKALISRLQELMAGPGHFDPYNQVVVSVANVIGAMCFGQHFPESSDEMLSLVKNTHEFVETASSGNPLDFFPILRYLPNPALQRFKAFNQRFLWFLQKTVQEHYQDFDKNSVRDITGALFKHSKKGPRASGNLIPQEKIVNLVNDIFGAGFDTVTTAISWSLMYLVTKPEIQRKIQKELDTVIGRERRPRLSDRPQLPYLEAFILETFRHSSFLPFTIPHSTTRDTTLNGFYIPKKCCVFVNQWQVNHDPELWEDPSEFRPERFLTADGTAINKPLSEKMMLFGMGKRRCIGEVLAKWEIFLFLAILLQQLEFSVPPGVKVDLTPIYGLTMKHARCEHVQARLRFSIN

G6PD mRNA = G6PD mRNA expression by RT-PCR in HepG2 cells; format: cell-based, human; conditions: 50 μM, 24 hours, over 18S RNA control
[11] = system: catalase and glutathione reductase; conditions: 25 μM; cited from earlier work
[12] = system: CYP1A1 heterogeneous nuclear RNA (hnCYP1A1)

Compound: O=C(Cc1ccccc1Nc1c(Cl)cccc1Cl)Oc1ccc(-c2cc(=S)ss2)cc1 [ACS 15, 2-[(2,6-dichlorophenyl)amino]benzeneacetic acid 4-(3H-1,2,dithiol-3-thione-5-yl)phenyl ester]
- cell viability (MTT) (HepG2 cells): non-toxic
- cell viability (MTT) (LS180 cells): non-toxic
- inhibition of TCDD (PAH)-induced EROD activity [1]: inhibited
- change of Vmax with increasing compound concentration (CYP1A1): unchanged
- nature of CYP1A1 inhibition (Michaelis-Menten kinetic analysis) (CYP1A1): competitive
- effect on phase II gene expression (phase II genes): No significant increases
- less gastro-intestinal damage than diclofenac [2]: > 90%
- effect on TCDD- and DMBA-induced CYP1A1 mRNA expression (CYP1A1 mRNA [3]): inhibited in a concentration-dependent manner
- effect on TCDD- and DMBA-induced CYP1A2 mRNA expression (CYP1A2 mRNA [4]): inhibited in a concentration-dependent manner
- effect on TCDD- and DMBA-induced CYP1B1 mRNA expression (CYP1B1 mRNA [5]): inhibited in a concentration-dependent manner
- effect on TCDD- and DMBA-induced CYP1A1 mRNA expression (CYP1A1 mRNA [6]): inhibited in a concentration-dependent manner
- effect on TCDD- and DMBA-induced CYP1A2 mRNA expression (CYP1A2 mRNA [7]): inhibited in a concentration-dependent manner
- effect on TCDD- and DMBA-induced CYP1B1 mRNA expression (CYP1B1 mRNA [8]): inhibited in a concentration-dependent manner
- effect on TCDD- and DMBA-stimulated hnCYP1A1 expression [9]: abrogated the stimulatory effects
- level of activated AhR on co-treatment with TCDD (ChIP) [10]: 2.6 fold

- inhibition of TCDD (PAH)-induced EROD activity [1]: inhibited
- induction of EROD activity [1]: 0.46 +/− 0.01 pmoles/min/well
- IC50 (CYP1A1): 40 nM
- change of Vmax with increasing compound concentration (CYP1A1): unchanged
- nature of CYP1A1 inhibition (Michaelis-Menten kinetic analysis) (CYP1A1): competitive
- IC50 (CYP1B1): 230 nM
- IC50 (CYP1A2): 3100 nM
- effect on TCDD- and DMBA-induced CYP1A1 mRNA expression (CYP1A1 mRNA [3]): similar
- effect on TCDD- and DMBA-induced CYP1A2 mRNA expression (CYP1A2 mRNA [4]): similar
- effect on TCDD- and DMBA-induced CYP1B1 mRNA expression (CYP1B1 mRNA [5]): similar
- effect on TCDD- and DMBA-induced CYP1A1 mRNA expression (CYP1A1 mRNA [6]): similar
- effect on TCDD- and DMBA-induced CYP1A2 mRNA expression (CYP1A2 mRNA [7]): similar
- effect on TCDD- and DMBA-induced CYP1B1 mRNA expression (CYP1B1 mRNA [8]): similar
- effect on TCDD- and DMBA-stimulated hnCYP1A1 expression [9]: similar
Compound: CC1=C(CC(=O)Oc2ccc(-c3cc(=S)ss3)cc2)c2cc(F)ccc2/C1=C\c1ccc([S+](C)[O-])cc1 (stereo not shown) [ACS 18, (Z)-5-Fluoro-2-methyl-1-[[4-(methylsulfinyl)phenyl]-methylene]-1H-indene-3-acetic acid 4-(5-thioxo-5H-[1,2]dithiol-3-yl)-phenyl ester]
- cell viability (MTT) (HepG2 cells): non-toxic
- cell viability (MTT) (LS180 cells): non-toxic
- increase in G6PD mRNA expression (G6PD mRNA): 1.5 fold

Compound: COc1ccc(-c2cc(=S)ss2)cc1 [ADT, 5-[p-methoxyphenyl]-1,2-dithiole-3-thione]
- increases in the phase II enzymes catalase and glutathione reductase [11]: less than 2 fold

Compound: Cc1c2ccccc2c(C)c2c1ccc1ccccc12 [DMBA]
- fold increase in hnCYP1A1 expression over DMSO control levels [12]: 12 fold
- fold increase in CYP1B1 mRNA expression compared to DMSO controls (CYP1B1 mRNA [5]; TCDD 250 pmol, DMBA 1 μM): 8.4 fold
- fold increase in CYP1B1 mRNA expression compared to DMSO controls (CYP1B1 mRNA [8]; TCDD 250 pmol, DMBA 1 μM): 2.5 fold

Compound: [Na+].[SH-] [NaHS]
- inhibition of TCDD (PAH)-induced EROD activity [1]: not inhibited

- inhibition of TCDD (PAH)-induced EROD activity [1]: not inhibited
Compound: O=C(O)Cc1ccccc1Nc1c(Cl)cccc1Cl [diclofenac]

- inhibition of TCDD (PAH)-induced EROD activity [1]: not inhibited
- induction of EROD activity [1]: 4.45 +/− 0.09 pmoles/min/well
Compound: CC1=C(CC(=O)O)c2cc(F)ccc2/C1=C\c1ccc([S+](C)[O-])cc1 (stereo not shown) [sulindac]
